Measurements collected from several papers.
Target: Serine/threonine-protein kinase MARK2 (MARK2, Homo sapiens, UniProt Q7KZI7)

Structure (SMILES)	read-out	technique	concentration	remaining binding
C[C@@]1(Cc2ccc(C#N)cc2)C(=O)N(c2cc(Cl)cc(Cl)c2)c2ncc(C(=O)NC3(c4nc(C5CCC5)no4)CC3)n21	cell-free assay	competition with immobilised ligand	1 µM	85%
O=C(NCCCN1CCOCC1)c1ccc(Nc2ncc(Cl)c(-c3ccc(Cl)s3)n2)cc1	binding	competition with immobilised ligand	1 µM	74%
CN(CCCC(F)(F)F)c1nccc(-c2cnn3ncccc23)n1	binding	–	1 µM	100%
O=S(=O)(NC1CCC(c2cc(F)ccc2F)(S(=O)(=O)c2ccc(Cl)cc2)CC1)C(F)(F)F (stereo not shown)	cell-free assay	competition with immobilised ligand	1 µM	100%
N[C@H]1CCN(c2nccc(-c3cnn4ncccc34)n2)C1	binding	–	1 µM	100%
COc1ncc2cc3ccccc3nc2c1C#N	cell-free assay	competition with immobilised ligand	5 µM	97%
C[C@H](c1ccnc(Nc2nc3ccc(-c4cc(N(C)C)ncn4)cc3[nH]2)c1)N1CCN(C(=O)CC(F)(F)F)CC1	cell-free assay	competition with immobilised ligand	0.1 µM	100%
O=C(NCCCN1CCOCC1)c1ccc(Nc2nccc(-c3cc4ccccc4s3)n2)cc1	binding	competition with immobilised ligand	1 µM	81%
C[C@H]1CCN(c2nccc(-c3cnn4ncccc34)n2)C1	binding	–	1 µM	100%
C[C@H](c1ccc(F)cc1)N(Cc1cccc(C(=O)O)c1)C(=O)c1cnc2ccccc2c1	cell-free assay	competition with immobilised ligand	1 µM	80%
O=C(Nc1c[nH]nc1C(=O)NC1CCNCC1)c1cc(F)cc(F)c1	binding	competition with immobilised ligand	1 µM	100%
O=C(Nc1cccnn1)N1CCC(=Cc2cccc(Oc3ccc(C(F)(F)F)cn3)c2)CC1	cell-free assay	competition with immobilised ligand	1 µM	100%
CC1CCCN1c1nccc(-c2cnn3ncccc23)n1 (stereo not shown)	binding	–	1 µM	70%
C[C@@H](c1ccc(-n2cnc3c(N)ncnc32)cc1)N1CCc2nn(C)c(Cc3ccccc3)c2C1=O	binding	competition with immobilised ligand	0.1 µM	91%
CN(C)c1nccc(-c2cnn3ncccc23)n1	binding	–	1 µM	96%
Cc1cnc(Nc2ccc(C(=O)N3CCC(N4CCCC4)CC3)cc2)nc1-c1cc2ccccc2s1	binding	competition with immobilised ligand	1 µM	68%
FC(F)(F)Oc1cccc(-c2cnc3ccc(-c4ccncc4)nn23)c1	cell-free assay	competition with immobilised ligand	5 µM	64%
F[C@@H]1CCN(c2nccc(-c3cnn4ncccc34)n2)C1	binding	–	1 µM	100%
O=C(O)[C@@H]1[C@@H](Cn2nnc3ccccc3c2=O)CC[C@H]1C(=O)c1ccc(OCCC2CCOCC2)cc1	cell-free assay	competition with immobilised ligand	1 µM	100%
CN(C)c1ncc(F)c(-c2cnn3ncccc23)n1	binding	–	1 µM	72%
COc1cccc(CNC(=O)c2nc3scc(COCc4ccc(C(=O)O)cc4)c3c(=O)[nH]2)c1	cell-free assay	competition with immobilised ligand	1 µM	100%
CNC(=O)[C@@H]1CC[C@@H](n2c(-c3ccc4cnccc4c3)nc3ccc(C(=O)NCc4cccc(C(N)=O)c4)cc32)C1	binding	competition with immobilised ligand	1 µM	100%
